The values below come from ChEMBL document CHEMBL1149329, “Synthesis and biological activity of sulfonamide derivatives of epipodophyllotoxin” (J Med Chem, 2004).

The structures appear in SMILES notation.

For one experiment, the system named is MDA-MB-231. Description: […] antiproliferative activity against MDA-MB-231 cell line. The format is functional. As to conditions: Homo sapiens.
Another experiment has as its system NCI-H69. Description: […] antiproliferative activity against NCI-H69 cell line. The format is functional. As to conditions: Homo sapiens.
Experiment [1] has as its system A549. Kind of experiment: […] antiproliferative activity against A549 cell line. Format: functional. As to conditions: Homo sapiens.
The test system of a further experiment is SK-N-MC. Kind of experiment: […] antiproliferative activity against SK-N-MC cell line. As to conditions: Homo sapiens. The format is functional.
Experiment [2] relates to A549. Kind of experiment: Antitumor activity against A549 non small cell carcinoma at dose range of 70-100 mg/kg on day 14, 21, 28; activity expressed as maximum tolerated dose. The format is functional, Homo sapiens. The procedure, abridged: (§1)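 A549 human lung tumour cells were implanted orthotopically, 10⁶ cells through the chest wall into the left pleural space of anaesthetised BALB/C nude mice. Once tumours were established, drug was given iv on days 14, 21 and 28 after tumour cell injection. The endpoint was life span, expressed as T/C (%) = median survival time of treated/control × 100. MTD was the dose causing no toxic death and/or no weight loss >20%.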

A further experiment has as its system K562. Kind of experiment: […] antiproliferative activity against K-562 cell line. As to conditions: Homo sapiens. The format is functional.
Experiment [3] relates to P388. Description: […] antiproliferative activity against P388 cell line. The format is functional. As to conditions: Mus musculus.
The subject of a further experiment is DU-145. Description: […] antiproliferative activity against DU-145 cell line. The format is functional. As to conditions: Homo sapiens.
The subject of the next experiment is HT-29. Kind of experiment: […] antiproliferative activity against HT-29 cell line. Format: functional. As to conditions: Homo sapiens.
Experiment [4] in a line: Median survival time of treated animals/median survival time of control animals; ranges from 122-131. Format: functional. The procedure, abridged:
as §1

The subject of the next experiment is A-431. Kind of experiment: […] antiproliferative activity against A431 cell line. The format is functional. As to conditions: Homo sapiens.
Experiment [5] concerns P388. Kind of experiment: Median survival time of treated animals/median survival time of control animals. Format: functional, Mus musculus.
The next experiment is filed under the species Mus musculus. Kind of experiment: Compound was evaluated for long-term survivors scored at day 60; 6/42. Format: functional.
The next experiment relates to L1210. Kind of experiment: Percent of L1210 cells in the G2+M phase of the cell cycle at a compound concentration of 2.5 uM. Format: functional, Mus musculus. The gist of the method: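 L1210 cells (2.5 × 10⁵ cells/mL) were incubated for 21 h with compound at the stated concentration. Flow cytometry was run on 10⁴ cells per sample, and the percentage of cells in G2+M was recorded.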

The next experiment deals with KB 3-1. Kind of experiment: In vitro antiproliferative activity against KB-3-1 cell line. As to conditions: Homo sapiens.
Experiment [6] has as its system P388. Kind of experiment: Antitumor activity against P388 leukemia at dose range of 6.25-100 mg/kg on day 1, activity expressed as maximum tolerated dose. Format: functional, Mus musculus.
The next experiment concerns IGROV-1. Kind of experiment: […] antiproliferative activity against IGROV1 cell line. Format: functional. As to conditions: Homo sapiens.
The target in experiment [7] is DNA topoisomerase II (Homo sapiens) (UniProt P11388+Q02880). Description: Inhibition of human DNA Topoisomerase II mediated DNA cleavage through the stabilization of transient DAN/topoisomerase II cleavage complex. Format: protein assay. The gist of the method:
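Supercoiled pBS DNA (0.1 μg) preincubated 15 min at 30 °C with drug at 50 μM in 50 mM Tris-HCl pH 7.5, 1 mM ATP, 120 mM KCl, 10 mM MgCl2, 0.5 mM DTT, 0.1 mM EDTA, BSA. Two units human topo II added, 30 min at 30 °C. SDS/proteinase K digestion 30 min at 55 °C. 1% agarose gel with ethidium bromide; linear DNA percentage read, mean of three independent experiments.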

Consider `COc1cc([C@@H]2c3cc4c(cc3[C@@H](O[C@@H]3O[C@@H]5CO[C@@H](C)O[C@H]5[C@H](O)[C@H]3O)[C@H]3COC(=O)[C@H]23)OCO4)cc(OC)c1O` [ETOPOSIDE], for which the 50% inhibitory concentration (IC50) in the experiment on MDA-MB-231 stood at 0.6 µM; in the experiment with NCI-H69, 1.19 µM; with A549 [1] it was 0.664 µM; with SK-N-MC it was 0.275 µM; in the experiment on K562 it was 0.522 µM; in the experiment on P388 [3], 0.0298 µM. Moreover, the IC50 with DU-145 is 2.37 µM; in the experiment on HT-29, 2.37 µM; in the experiment on A-431 it was 0.591 µM; in the experiment with KB 3-1, 0.567 µM; with IGROV-1, 0.985 µM. For the same compound, the MTD is 70 in the experiment on A549 [2] and 100 in the experiment on P388 [6]. In addition, the T/C in experiment [4] was determined as 131%; in the experiment on P388 [5] it was 233%. The same compound showed an LTS in the experiment listed under Mus musculus of 6. In addition, the Effect in the experiment on L1210 was 80%. In [7], this compound had an Activity of 50.
